Laboratory results: ChEMBL document CHEMBL1641377, “Discovery of novel, potent, selective, and orally active human glucagon receptor antagonists containing a pyrazole core” (Bioorg Med Chem Lett, 2011)
Activity calls are given as the source filed them. No cut-off for these calls is given here.

Tests used:
Glucagon receptor [1] = target: Glucagon receptor (Homo sapiens, UniProt P47871); experiment: Displacement of [125I]glucagon from human GCGR expressed in CHO cells; format: cell-based
In short: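 Binding inhibition of 125I-glucagon to human GCGR expressed in CHO cell membranes; IC50 reported, n given where replicated.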

Mus musculus [2] = experiment: Antidiabetic activity in transgenic mouse expressing human GCGR assessed as inhibition of glucagon-induced blood glucose excursion at 30 mg/kg, po administered 60 mins before glucagon challenge measured after 48 mins; format: functional, organism-based; set-up: dose 30 mg/kg
In short: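 hGCGR transgenic mice (only functional receptor is human GCGR), 9 per group, given compound orally, then glucagon 15 µg/kg IP 60 min later (one arm dosed 30 mpk three hours before challenge); blood glucose monitored at 12, 24, 36 and 48 min after glucagon.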

[3] = Drug level in blood of transgenic mouse expressing human GCGR at 10 mg/kg, po after 45 mins; format: ADME, organism-based; set-up: dose 10 mg/kg, route oral; conditions: read-out: Drug uptake
In short: (§1)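 Blood drug concentration sampled in hGCGR transgenic mice during the oral glucagon-challenge pharmacodynamic assay at 45 and 120 min post dose, 10 and 30 mpk groups, n = 3 per group.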

[4] = Drug level in blood of transgenic mouse expressing human GCGR at 10 mg/kg, po after 120 mins; format: ADME, organism-based; set-up: dose 10 mg/kg, route oral; conditions: read-out: Drug uptake; in short: as §1
[5] = Drug level in blood of transgenic mouse expressing human GCGR at 30 mg/kg, po after 45 mins; format: ADME, organism-based; set-up: dose 30 mg/kg, route oral; conditions: read-out: Drug uptake; in short: as §1
[6] = target: Glucagon-like peptide 1 receptor (Homo sapiens, UniProt P43220); experiment: Antagonist activity at human GLP1R expressed in CHO cells assessed as inhibition of glucagon-induced cAMP accumulation; format: functional, cell-based
Glucagon-like peptide 1 receptor, sequence (P43220 whole entry): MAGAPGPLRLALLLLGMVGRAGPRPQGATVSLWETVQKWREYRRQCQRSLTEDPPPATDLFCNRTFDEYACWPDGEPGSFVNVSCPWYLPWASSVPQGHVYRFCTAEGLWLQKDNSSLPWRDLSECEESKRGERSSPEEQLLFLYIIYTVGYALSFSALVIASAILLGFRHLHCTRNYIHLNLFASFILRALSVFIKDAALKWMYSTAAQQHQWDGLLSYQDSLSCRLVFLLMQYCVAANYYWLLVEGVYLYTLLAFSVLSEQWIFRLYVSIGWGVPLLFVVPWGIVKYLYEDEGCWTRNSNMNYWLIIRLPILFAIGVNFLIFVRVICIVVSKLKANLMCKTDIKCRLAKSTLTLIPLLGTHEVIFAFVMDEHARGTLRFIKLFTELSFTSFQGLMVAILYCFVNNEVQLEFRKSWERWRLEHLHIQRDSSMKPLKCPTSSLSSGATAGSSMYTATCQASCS

Canis familiaris = experiment: Cardiotoxicity in dog assessed as effect on cardiovascular parameters at 1 to 10 mg/kg, iv after 30 mins; format: toxicity, organism-based, Canis lupus familiaris, Heart; set-up: dose 1-10 mg/kg, route intravenous; conditions: in vivo, 0.5 h
[7] = Plasma concentration in dog at 1 to 10 mg/kg, iv after 30 mins; format: ADME, organism-based, Canis lupus familiaris; set-up: dose 1-10 mg/kg, route intravenous
Cytochrome P450 3A4 = Cytochrome P450 3A4 (Homo sapiens, UniProt P08684); experiment: Inhibition of CYP3A4; format: ADME
Cytochrome P450 3A4, sequence (P08684 whole entry): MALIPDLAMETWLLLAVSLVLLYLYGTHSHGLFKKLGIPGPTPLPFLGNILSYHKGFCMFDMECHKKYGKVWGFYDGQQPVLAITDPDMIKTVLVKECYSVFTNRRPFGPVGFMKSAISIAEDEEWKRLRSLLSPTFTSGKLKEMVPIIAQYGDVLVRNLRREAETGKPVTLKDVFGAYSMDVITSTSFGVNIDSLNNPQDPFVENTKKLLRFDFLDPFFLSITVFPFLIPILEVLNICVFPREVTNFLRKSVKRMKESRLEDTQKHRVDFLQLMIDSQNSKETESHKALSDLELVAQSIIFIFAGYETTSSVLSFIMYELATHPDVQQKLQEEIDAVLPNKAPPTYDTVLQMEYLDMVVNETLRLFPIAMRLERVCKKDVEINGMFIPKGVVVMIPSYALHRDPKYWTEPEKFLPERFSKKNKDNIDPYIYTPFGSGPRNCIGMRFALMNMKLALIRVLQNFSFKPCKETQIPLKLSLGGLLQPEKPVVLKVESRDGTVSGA

Cytochrome P450 2C8 = target: T1, Cytochrome P450 2C8 (Homo sapiens, UniProt P10632); experiment: Inhibition of CYP2C8; format: ADME
T1 sequence (P10632 whole entry): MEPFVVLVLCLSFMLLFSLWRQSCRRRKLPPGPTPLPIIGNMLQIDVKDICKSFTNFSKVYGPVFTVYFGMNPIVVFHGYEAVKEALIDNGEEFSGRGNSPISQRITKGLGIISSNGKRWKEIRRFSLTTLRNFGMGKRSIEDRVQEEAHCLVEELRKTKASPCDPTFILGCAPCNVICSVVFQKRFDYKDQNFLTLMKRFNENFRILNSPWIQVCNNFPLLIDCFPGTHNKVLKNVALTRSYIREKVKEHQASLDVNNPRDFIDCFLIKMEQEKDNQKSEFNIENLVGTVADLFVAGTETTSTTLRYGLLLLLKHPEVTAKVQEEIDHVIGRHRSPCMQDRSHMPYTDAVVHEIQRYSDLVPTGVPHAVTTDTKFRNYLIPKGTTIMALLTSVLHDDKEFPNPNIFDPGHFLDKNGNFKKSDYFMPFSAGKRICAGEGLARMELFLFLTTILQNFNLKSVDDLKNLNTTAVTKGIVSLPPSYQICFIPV

Cytochrome P450 2C9 = Cytochrome P450 2C9 (Homo sapiens, UniProt P11712); experiment: Inhibition of CYP2C9; format: ADME
Cytochrome P450 2C9, sequence (P11712 whole entry): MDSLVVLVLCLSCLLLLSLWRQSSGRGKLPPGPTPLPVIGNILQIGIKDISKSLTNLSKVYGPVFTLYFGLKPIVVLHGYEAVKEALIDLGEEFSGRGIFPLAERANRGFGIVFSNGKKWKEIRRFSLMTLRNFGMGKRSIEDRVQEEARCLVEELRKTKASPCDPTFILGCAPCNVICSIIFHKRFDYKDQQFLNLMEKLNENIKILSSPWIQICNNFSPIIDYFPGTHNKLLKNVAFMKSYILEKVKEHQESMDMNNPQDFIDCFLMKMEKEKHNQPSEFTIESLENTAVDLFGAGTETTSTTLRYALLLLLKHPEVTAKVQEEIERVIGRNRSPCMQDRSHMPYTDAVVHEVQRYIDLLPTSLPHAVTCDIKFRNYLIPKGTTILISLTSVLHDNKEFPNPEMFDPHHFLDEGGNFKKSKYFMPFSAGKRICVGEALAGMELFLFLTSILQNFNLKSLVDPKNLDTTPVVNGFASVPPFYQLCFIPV

[8] = target: T2, Nuclear receptor subfamily 1 group I member 2 (Homo sapiens, UniProt O75469); experiment: Activity at human PXR
T2 sequence (O75469 whole entry): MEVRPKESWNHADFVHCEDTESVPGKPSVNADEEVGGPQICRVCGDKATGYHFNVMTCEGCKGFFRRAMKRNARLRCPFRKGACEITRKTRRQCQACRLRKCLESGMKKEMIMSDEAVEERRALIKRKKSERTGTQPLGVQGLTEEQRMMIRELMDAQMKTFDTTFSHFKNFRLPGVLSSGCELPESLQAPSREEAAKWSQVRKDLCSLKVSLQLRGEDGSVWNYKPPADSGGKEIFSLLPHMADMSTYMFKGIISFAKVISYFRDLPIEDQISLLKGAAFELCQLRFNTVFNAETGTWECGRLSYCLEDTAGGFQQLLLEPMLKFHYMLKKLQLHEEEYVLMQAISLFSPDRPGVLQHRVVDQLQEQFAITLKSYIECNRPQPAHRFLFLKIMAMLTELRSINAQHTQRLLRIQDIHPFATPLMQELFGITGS

Mus musculus [9] = experiment: In vivo occupancy of human GCGR transfected in mouse at 10 mg/kg after 3 hrs; format: functional
In short: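 In vivo receptor occupancy measured in hGCGR transgenic mice after oral dosing, at 1 h post-dose (30 and 10 mpk) and in a separate experiment at 1, 3 and 8 h after 10 mpk.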

Mus musculus [10] = experiment: Antihyperglycemic activity in streptozotocin-induced diabetes mouse model assessed as decrease in blood glucose AUC level at 10 mg/kg, po after 4 weeks; format: functional; conditions: 672 h
In short: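 Diabetic model: hGCGR transgenic mice on high-fat diet for eight weeks, streptozotocin-treated during the last four weeks; single oral dose, blood glucose AUC over 2–6 h measured.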

[11] = Volume of distribution at steady state in mouse at 1 mg/kg, iv and 2 mg/kg, po; format: ADME, organism-based; conditions: in vivo, read-out: Vdss
[12] = Volume of distribution at steady state in rat at 1 mg/kg, iv and 2 mg/kg, po; format: ADME, organism-based; conditions: in vivo, read-out: Vdss
[13] = Volume of distribution at steady state in dog at 0.5 mg/kg, iv and 2 mg/kg, po; format: ADME, organism-based, Canis lupus familiaris; conditions: in vivo, read-out: Vdss
[14] = Cmax in mouse at 2 mg/kg, po; format: ADME, organism-based; set-up: dose 2 mg/kg, route oral; conditions: in vivo
[15] = Cmax in rhesus monkey at 2 mg/kg, po; format: ADME, organism-based, Macaca mulatta; set-up: dose 2 mg/kg, route oral; conditions: in vivo
[16] = Bioavailability in mouse at 1 mg/kg, iv and 2 mg/kg, po; format: ADME, organism-based; conditions: in vivo
[17] = Bioavailability in rat at 1 mg/kg, iv and 2 mg/kg, po; format: ADME, organism-based; conditions: in vivo
[18] = Bioavailability in rhesus monkey at 0.5 mg/kg, iv and 2 mg/kg, po; format: ADME, organism-based, Macaca mulatta; conditions: in vivo
Glucagon receptor [19] = target: Glucagon receptor (Mus musculus, UniProt Q61606); experiment: Antagonist activity at mouse GCGR assessed as inhibition of glucagon-induced cAMP accumulation; format: functional
Glucagon receptor (Mus musculus, UniProt Q61606), sequence (Q61606 whole entry): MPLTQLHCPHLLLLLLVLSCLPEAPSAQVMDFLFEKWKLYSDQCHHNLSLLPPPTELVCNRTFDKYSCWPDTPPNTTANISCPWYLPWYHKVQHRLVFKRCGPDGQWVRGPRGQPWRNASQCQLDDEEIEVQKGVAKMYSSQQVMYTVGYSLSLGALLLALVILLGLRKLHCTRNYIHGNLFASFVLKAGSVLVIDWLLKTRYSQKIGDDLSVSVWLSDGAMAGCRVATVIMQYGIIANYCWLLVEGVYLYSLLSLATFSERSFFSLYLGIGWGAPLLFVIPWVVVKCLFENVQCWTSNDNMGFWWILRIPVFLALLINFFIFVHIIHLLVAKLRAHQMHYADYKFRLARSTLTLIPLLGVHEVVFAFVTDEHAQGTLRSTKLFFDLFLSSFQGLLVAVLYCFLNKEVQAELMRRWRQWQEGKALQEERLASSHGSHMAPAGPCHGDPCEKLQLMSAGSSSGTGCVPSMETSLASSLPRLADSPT

[20] = Plasma concentration in rhesus monkey at 10 mg/kg, po after 4 hrs; format: ADME, organism-based, Macaca mulatta; set-up: dose 10 mg/kg, route oral
In short: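 Overnight-fasted rhesus monkeys received the oral dose 4 h before the glucagon challenge (15 µg/kg im, time zero). Plasma drug level was sampled at the time of the challenge (t = 0, n = 4). Plasma glucose was then followed every 10 min and expressed as the change from time zero.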

Glucagon receptor (Homo sapiens, UniProt P47871), sequence (P47871 whole entry): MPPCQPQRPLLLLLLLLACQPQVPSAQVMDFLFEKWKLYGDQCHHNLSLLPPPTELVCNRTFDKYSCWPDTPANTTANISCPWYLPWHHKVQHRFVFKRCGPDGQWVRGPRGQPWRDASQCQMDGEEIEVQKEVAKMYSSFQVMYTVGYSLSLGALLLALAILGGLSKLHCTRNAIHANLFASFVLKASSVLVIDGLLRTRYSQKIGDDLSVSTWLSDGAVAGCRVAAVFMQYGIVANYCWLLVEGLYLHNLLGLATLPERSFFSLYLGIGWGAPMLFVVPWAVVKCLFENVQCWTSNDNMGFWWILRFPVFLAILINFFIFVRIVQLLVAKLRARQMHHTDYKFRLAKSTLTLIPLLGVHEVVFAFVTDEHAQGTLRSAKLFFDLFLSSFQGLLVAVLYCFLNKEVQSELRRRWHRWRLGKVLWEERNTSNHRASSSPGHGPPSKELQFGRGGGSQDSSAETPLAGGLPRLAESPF

O=C(O)CCNC(=O)c1ccc(Cn2nc(-c3cc(Cl)cc(Cl)c3)cc2-c2ccc(OC(F)(F)F)cc2)cc1
IC50 (Glucagon receptor [1]): 0.084 µM | inhibition (Mus musculus [2]): Active | concentration at 0.75 h [3]: 3.55 µM | concentration at 2 h [4]: 3.35 µM | concentration at 0.75 h [5]: 10.3 µM | IC50 [6]: > 10 µM | Activity (Canis familiaris): Non-toxic | concentration at 0.5 h [7]: 96 µM | IC50 (Cytochrome P450 3A4): 39 µM | IC50 (Cytochrome P450 2C8): 19 µM | IC50 (Cytochrome P450 2C9): 5.8 µM | EC50 [8]: > 25 µM | Activity (Mus musculus [9]): 60% | inhibition in vivo at 10 mg/kg (Mus musculus [10]): 27% | Vd [11]: 1.1 L/kg | Vd [12]: 0.75 L/kg | Vd [13]: 0.14 L/kg | Cmax [14]: 0.23 µM | Cmax [15]: 4.2 µM | bioavailability [16]: 15% | bioavailability [17]: 57% | bioavailability [18]: 68% | IC50 (Glucagon receptor [19]): 2 µM | concentration at 4 h [20]: 8.8 µM
